According to article PMC4467241 (Clinical Pharmacology in Drug Development, 2014):
Where two headings read alike, the source gives them in different places. Marks after values point to notes of the source that are not given here.

What was measured:
[1] = format: in vivo, human; details: for CL/F / AUC(0-t) / AUC(0-inf) / Cmax / half-life / tmax: plasma; for AUC(0-t) / AUC(0-inf) / Cmax / half-life / tmax: human, po; for AUC(0-t): AUC0–t; for AUC(0-inf): AUC0–∞
Procedure, shortened: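 Heparinised plasma was taken predose and at 0.5–48 h, spun within 30 min and stored at −70 °C. Parent and metabolite were measured by SPE LC–MS/MS; noncompartmental AUC, with ANOVA on log values giving geometric-mean ratio and 90% CI.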

[2] = cited from earlier work
[3] = 10 mg, MTX 10 mg oral alone (Day 1), N = 1
[4] = 12.5 mg, MTX 12.5 mg oral alone (Day 1), N = 1
[5] = 17.5 mg, MTX 17.5 mg oral alone (Day 1), N = 1
[6] = MTX 12.5 mg oral + Apremilast 30 mg Q12H (Day 8), N = 1
[7] = MTX 17.5 mg oral + Apremilast 30 mg Q12H (Day 8), N = 1
[8] = methotrexate in plasma, ANOVA, N = 15
[9] = methotrexate in plasma, all dose groups, N = 15, acceptance range 80–125%

CN(Cc1cnc2nc(N)nc(N)c2n1)c1ccc(C(=O)N[C@@H](CCC(=O)O)C(=O)O)cc1 [MTX, methotrexate, reference compound]
CL/F ([1]; MTX 10 mg oral alone (Day 1), N = 1): 120 mL/min
CL/F ([1]; MTX 12.5 mg oral alone (Day 1), N = 1): 88 mL/min
CL/F ([1]; MTX 17.5 mg oral alone (Day 1), N = 1): 129 mL/min
CL/F ([1]; MTX 20 mg oral alone (Day 1), N = 6, arithmetic mean (SD)): 122 (33.7) mL/min
AUC(0-t) [1, 3]: 1390 ng·h/mL
AUC(0-inf) [1, 3]: 1380 ng·h/mL
Cmax [1, 3]: 323 ng/mL
half-life ([1]; 10 mg, t1/2, MTX 10 mg oral alone (Day 1), N = 1): 3.5 h
tmax [1, 3]: 1.45 h
AUC(0-t) [1, 4]: 2360 ng·h/mL
Cmax [1, 4]: 528 ng/mL
half-life ([1]; 12.5 mg, t1/2, MTX 12.5 mg oral alone (Day 1), N = 1): 3.6 h
tmax [1, 4]: 1 h
AUC(0-t) [1, 5]: 2250 ng·h/mL
Cmax [1, 5]: 646 ng/mL
half-life ([1]; 17.5 mg, t1/2, MTX 17.5 mg oral alone (Day 1), N = 1): 5.6 h
tmax [1, 5]: 1 h
AUC(0-t) [1, 6]: 3020 ng·h/mL
AUC(0-t) [1, 7]: 2270 ng·h/mL
AUC(0-inf) [1, 6]: 3010 ng·h/mL
Cmax [1, 6]: 669 ng/mL
Cmax [1, 7]: 565 ng/mL
half-life ([1]; t1/2, MTX 12.5 mg oral + Apremilast 30 mg Q12H (Day 8), N = 1): 3.2 h
tmax [1, 6]: 2.07 h
tmax [1, 7]: 1 h
Intra-subject CV% of AUC0–∞ ([1]; methotrexate in plasma, ANOVA, N = 14): 11.19%
Intra-subject CV% of AUC0–t [1, 8]: 10.57%
Intra-subject CV% of Cmax [1, 8]: 11.07%
AUC0–∞ ratio of geometric means (“methotrexate + apremilast”/“methotrexate”) ([1]; methotrexate in plasma, all dose groups, N = 14, acceptance range 80–125%): 100.39
tmax median difference (“MTX + Apremilast” − “MTX”) ([1]; methotrexate in plasma, all dose groups, N = 15, Hodges–Lehmann): 0.235 ^d hr
AUC0–t ratio of geometric means (“methotrexate + apremilast”/“methotrexate”) [1, 9]: 99.90
Cmax ratio of geometric means (“methotrexate + apremilast”/“methotrexate”) [1, 9]: 99.49
90% CI for Cmax, AUC0–t and AUC0–∞ versus FDA acceptance range of 80–125% ([1]; methotrexate with versus without apremilast): within the acceptance range for equivalency
Fraction metabolized to 7-hydroxy methotrexate [2]: ~10%
